# Test results published in ChEMBL document CHEMBL3232996, “Synthesis and biological evaluation of novel (123)I-labeled 4-(4-iodophenyl)butanoyl-L-prolyl-(2S)-pyrrolidines for imaging prolyl oligopeptidase in vivo” (Eur J Med Chem, 2014).
# How the values were obtained:
# Format in all cases: ADME, organism-based
# Details in all cases: in vivo
# [1] = Drug uptake in iv dosed C57Bl/6JRccHsd mouse blood cells measured at 160 mins post dose pretreated with 50 umol/kg, ip prolyl oligopeptidase inhibitor KYP-2047 10 mins before compound dosing by SPECT analysis
# In short: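 Mice got tracer i.v., some after i.p. KYP-2047 (50 µmol/kg) 10 min before. Cardiac blood was collected at 20, 40, 80 or 160 min and spun 5 min at 2000 g into cells and plasma. Plasma was precipitated with acetonitrile and pellet and supernatant were gamma-counted. Activity in cells, protein-bound and free plasma is given as % of total blood activity, n = 3.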
# [2] = test system: Mus musculus; assay: Biodistribution in gastrocnemius muscle of iv dosed C57BL/6JRccHsd mouse turpentine-induced acute localized inflammation model after 20 mins to 24 hrs by SPEC-CT analysis (reference value: 2.0 +/- 0.6 %ID/g)
# [3] = test system: Blood; assay: Biodistribution in C57Bl/6JRccHsd mouse blood at 2.86 +/- 1.26 MBq, iv measured at 40 mins post dose pretreated with 50 umol/kg, ip prolyl oligopeptidase inhibitor KYP-2047 10 mins before compound dosing by SPECT analysis
# In short: (§1)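 Organs excised at 5, 20, 40, 80 or 160 min and radioactivity gamma-counted as %ID/g (brain also as %ID). Blocking groups received KYP-2047 (50 µmol/kg, 10 mL/kg, 1% DMSO in 0.9% NaCl) i.p. 10 min before tracer. Mean ± SD, n = 2–4 per time point. Blocking compared by two-tailed Student's t test.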
# [4] = test system: Brain; assay: Biodistribution in C57Bl/6JRccHsd mouse brain at 2.86 +/- 1.26 MBq, iv measured at 80 mins by SPECT analysis; in short: as §1
# [5] = test system: Blood; assay: Biodistribution in C57Bl/6JRccHsd mouse blood at 2.86 +/- 1.26 MBq, iv measured at 20 mins by SPECT analysis; in short: as §1
# [6] = Plasma protein binding in iv dosed C57Bl/6JRccHsd mouse measured at 20 mins post dose pretreated with 50 umol/kg, ip prolyl oligopeptidase inhibitor KYP-2047 10 mins before compound dosing by SPECT analysis
# In short: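 Male mice given 3.6 MBq tracer i.v. via lateral tail vein; blocking groups got POP inhibitor i.p. (50 µmol/kg, 10 mL/kg, 1% DMSO in 0.9% NaCl) 10 min before. Heparinized cardiac blood on ice, gamma-counted, spun 5 min at 2000 g; plasma counted, precipitated with 1.5 volumes acetonitrile, respun; cell-bound, protein-bound and free fractions expressed as % of blood activity; n = 3.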
# [7] = test system: Kidney; assay: Biodistribution in C57Bl/6JRccHsd mouse kidney at 2.86 +/- 1.26 MBq, iv measured at 80 mins by SPECT analysis; in short: as §1
structure (smiles),measurement,setting,value
N#C[C@@H]1CCCN1C(=O)[C@@H]1CCCN1C(=O)CCCc1ccc([123I])cc1,Drug uptake,[1],42%
same,Drug uptake,[2],0.8 % ID/g
same,Drug uptake,[3],4 % ID/g
same,Drug uptake,[4],0.62 % ID/g
same,Drug uptake,[5],8.5 % ID/g
same,PPB,[6],0%
same,Drug uptake,[7],10.02 % ID/g
